Values joined by “and” are separate entries in the source; they are usually repeats but may differ in a detail not shown here. Identical values can stand only once. Like-named read-outs stand apart in the source and are kept apart here. Some results are limits rather than exact numbers.

The values that follow come from paper PMC2674521 (Journal of pharmaceutical sciences, 2009).

For data set [1] the following is noted: no reference given; cited from earlier work.
The test system of the next data set is HSA. The note with it: cited from earlier work.
The subject of a further data set is RSA. The note with it: ref 46; cited from earlier work.
In data set [2] the target is T1, human serum albumin (HSA) (Homo sapiens, UniProt P02768). The note with it: cited from earlier work; for % bound to HSA: 40 mg/mL HSA solution.
T1 sequence (P02768 25-609): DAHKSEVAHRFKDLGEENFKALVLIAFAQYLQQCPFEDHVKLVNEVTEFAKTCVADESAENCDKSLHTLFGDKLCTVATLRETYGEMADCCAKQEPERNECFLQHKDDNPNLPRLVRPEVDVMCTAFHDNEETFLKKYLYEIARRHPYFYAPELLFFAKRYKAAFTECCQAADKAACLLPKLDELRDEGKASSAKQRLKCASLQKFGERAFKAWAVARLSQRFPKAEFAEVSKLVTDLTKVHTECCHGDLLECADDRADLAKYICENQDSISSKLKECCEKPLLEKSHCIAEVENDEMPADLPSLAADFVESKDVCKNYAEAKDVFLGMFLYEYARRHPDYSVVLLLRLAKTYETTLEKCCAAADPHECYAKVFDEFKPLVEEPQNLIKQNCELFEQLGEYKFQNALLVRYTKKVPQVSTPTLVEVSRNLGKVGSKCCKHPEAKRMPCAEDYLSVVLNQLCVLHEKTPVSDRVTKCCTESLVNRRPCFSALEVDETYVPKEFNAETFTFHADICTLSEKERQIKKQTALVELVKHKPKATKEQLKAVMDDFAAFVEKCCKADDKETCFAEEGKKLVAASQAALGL
For data set [3], the target named is T1, human serum albumin (HSA). It is filed as in vitro ADME. The note with it: for increase in free radiopharmaceutical level: 8:1 warfarin:HSA mole ratio vs drug-free; for Unbound [^64Cu]Cu-PTSM: HSA; for % Free [^64Cu]Cu-PTSM: 49°C, 2.5% v/v ethanol. The method in brief:
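HSA (globulin-free, ≥99.5% fatty acid free) reconstituted in 0.9% saline at 0.66 mM. 100 µL of drug in saline (3.3–53 mM, pH 7) or saline alone (drug-free control) added to 1.0 mL, giving 40 mg/mL HSA at 0.5:1–8:1 drug:HSA. 2–8 µCi 64Cu tracer added and vortexed. Triplicate aliquots ultrafiltered (30,000 Da NMWL) within 5 min, 64Cu gamma-counted.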

Data set [4] has as its target T2, canine serum albumin (CSA) (Canis lupus familiaris, UniProt P49822). It is filed as in vitro ADME. The note with it: for Unbound level: CSA solutions containing warfarin; for Free tracer: CSA solutions with added ibuprofen.
The test system of data set [5] is rat serum. Format: in vitro ADME.
A short description of data set [6]: Ultrafiltration of [^64Cu]Cu-PTSM in protein-free saline. The method, boiled down: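 Membrane-integrity control without protein: 25 µL ethanol (2.5% v/v) added to 1.0 mL saline containing [64Cu]Cu-PTSM, compared with saline alone. Ultrafiltered through 30,000 Da NMWL membranes, n = 5 per group. % free tracer from 64Cu gamma counts of measured ultrafiltrate and starting-solution volumes.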

Data set [7] deals with rat serum (Rattus norvegicus, UniProt P02770). The note with it: RSA solution; cited from earlier work.
Chain of rat serum (Rattus norvegicus, UniProt P02770) (P02770 25-608): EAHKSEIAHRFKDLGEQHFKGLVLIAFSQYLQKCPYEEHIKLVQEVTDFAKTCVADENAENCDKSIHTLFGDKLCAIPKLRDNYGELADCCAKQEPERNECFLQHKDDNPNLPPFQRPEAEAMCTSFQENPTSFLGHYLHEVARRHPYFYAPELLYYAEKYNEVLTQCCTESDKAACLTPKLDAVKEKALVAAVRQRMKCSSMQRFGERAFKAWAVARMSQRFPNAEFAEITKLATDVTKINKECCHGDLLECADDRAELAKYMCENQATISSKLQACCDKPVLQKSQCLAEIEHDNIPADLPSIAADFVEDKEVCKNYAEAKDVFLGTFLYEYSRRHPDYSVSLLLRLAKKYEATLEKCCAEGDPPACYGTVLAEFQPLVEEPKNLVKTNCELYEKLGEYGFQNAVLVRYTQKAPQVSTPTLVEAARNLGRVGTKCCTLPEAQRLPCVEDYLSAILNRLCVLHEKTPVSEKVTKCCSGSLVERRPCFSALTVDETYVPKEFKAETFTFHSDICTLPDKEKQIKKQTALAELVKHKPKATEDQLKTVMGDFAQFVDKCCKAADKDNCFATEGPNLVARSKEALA
The target in data set [8] is T2, canine serum albumin (CSA). The note with it: no competing drug; cited from earlier work.
The conditions of data set [9]: ref 37, 38; cited from earlier work.
Where [10] appears, read: HSA solutions with even high concentrations of L-tryptophan.
The mark [11] stands for this setting: drug-free HSA control (drug:HSA mole ratio 0), 40 mg/mL HSA.
Setting [12] is: ibuprofen:HSA mole ratio 0.5, 40 mg/mL HSA.
The mark [13] stands for this setting: ibuprofen:HSA mole ratio 1, 40 mg/mL HSA.
The mark [14] stands for this setting: ibuprofen:HSA mole ratio 2, 40 mg/mL HSA.
The mark [15] stands for this setting: ibuprofen:HSA mole ratio 4, 40 mg/mL HSA.
Setting [16] is: ibuprofen:HSA mole ratio 8, 40 mg/mL HSA.
The mark [17] stands for this setting: ibuprofen:HSA mole ratios up to 4:1.
Setting [18] is: warfarin:HSA mole ratio 0.5, 40 mg/mL HSA.
Where [19] appears, read: warfarin:HSA mole ratio 1, 40 mg/mL HSA.
The mark [20] stands for this setting: warfarin:HSA mole ratio 2, 40 mg/mL HSA.
The mark [21] stands for this setting: warfarin:HSA mole ratio 4, 40 mg/mL HSA.
[22] abbreviates: warfarin:HSA mole ratio 8, 40 mg/mL HSA.

T2 sequence (P49822 25-608): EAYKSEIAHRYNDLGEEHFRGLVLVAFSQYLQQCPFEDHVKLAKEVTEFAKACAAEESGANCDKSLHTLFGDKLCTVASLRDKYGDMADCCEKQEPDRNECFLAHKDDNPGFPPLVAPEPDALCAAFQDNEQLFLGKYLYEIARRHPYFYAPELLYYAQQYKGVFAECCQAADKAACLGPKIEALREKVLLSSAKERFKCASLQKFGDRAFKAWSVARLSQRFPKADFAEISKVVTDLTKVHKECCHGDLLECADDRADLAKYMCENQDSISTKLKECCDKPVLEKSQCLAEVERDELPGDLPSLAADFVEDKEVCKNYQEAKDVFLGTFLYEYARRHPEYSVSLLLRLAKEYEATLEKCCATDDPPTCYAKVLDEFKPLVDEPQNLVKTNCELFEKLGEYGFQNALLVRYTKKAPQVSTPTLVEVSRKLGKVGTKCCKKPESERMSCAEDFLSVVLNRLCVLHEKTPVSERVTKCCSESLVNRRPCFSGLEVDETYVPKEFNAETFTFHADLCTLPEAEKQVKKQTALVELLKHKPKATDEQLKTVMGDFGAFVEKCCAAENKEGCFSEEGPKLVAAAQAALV

Consider `CC1(C)S[C@@H]2[C@H](NC(=O)Cc3ccccc3)C(=O)N2[C@H]1C(=O)O` [Benzylpenicillin], for which, in data set [1], the “extent of protein binding in human plasma” value is reported as 50%. The “affinity constant for the IIA site of HSA” value in the data set with HSA (ref 10) is 1200 M⁻¹. The “affinity (Ka) for the IIA site of HSA” value in the data set on HSA (ref 40-42) is 1200 M⁻¹. For the same molecule, the “affinity for site IIA of HSA (Ka)” value in the data set on HSA (reference not given) was 1200 M⁻¹.
With `Cn1nnnc1SCC1=C(C(=O)O)N2C(=O)[C@@H](NC(=O)[C@H](O)c3ccccc3)[C@H]2SC1` [Cephmandole], the “binding to HSA (Ka)” value in the data set with HSA (ref 32) is 1200 M⁻¹.
Turning to `NS(=O)(=O)c1cc(C(=O)O)c(NCc2ccco2)cc1Cl` [Furosemide], in the data set on RSA, the “binding to RSA” value is at most 99.1%.
Consider `CC(C)Cc1ccc(C(C)C(=O)O)cc1` (stereo not shown) [Ibuprofen], for which the “affinity (Ka) for the IIIA site of HSA” value in the data set on HSA (ref 10) was 2.7e+06 M⁻¹. Also, the “affinity for the IIIA site of HSA (Ka)” value with HSA (reference not given) was 2.7e+06 M⁻¹.
Turning to `N[C@@H](Cc1c[nH]c2ccccc12)C(=O)O` [L-tryptophan], the “affinity (Ka) for the IIIA site of HSA” value in the data set on HSA (ref 29-31) is 10000 M⁻¹.
In the case of `CC(=O)CC(c1ccccc1)c1c(O)c2ccccc2oc1=O` (stereo not shown) [Warfarin], the “affinity for HSA (Ka)” value in the data set on HSA (ref 45), with HSA (ref 47) and with HSA (reference not given) was 340000 M⁻¹ each time.
Regarding `CN=C([S-])N/N=C(C)/C(C)=N/NC([S-])=NC.[Cu+2]` [[^64Cu]Cu-ATSM, diacetyl bis(N^4-methylthiosemicarbazonato)copper(II)], the “% bound to HSA” value in [2] is “approx. 95%”. Also, the “increase in free radiopharmaceutical level” value in data set [3] is on record as 300–500%. The “displacement from HSA” value was “not observed” in data set [3] (setting [10]) and “no displacement” in [3] (setting [17]). Besides, the “% Free (corrected)” value in data set [3] (setting [11]) amounted to 5.9 ± 0.4%; in data set [3] (setting [12]), 7.1 ± 0.6%; in data set [3] (setting [13]), 7.5 ± 0.8%; in data set [3] (setting [14]), 8.2 ± 1.1%; in [3] (setting [15]) it was 7.3 ± 0.8%; in data set [3] (setting [16]) it was 10.5 ± 1.1%. The “% Free (corrected)” value in data set [3] (setting [18]) turned out to be 7.3 ± 0.2%; in data set [3] (setting [19]), 9.4 ± 0.8%; in [3] (setting [20]), 12.4 ± 0.9%; in data set [3] (setting [21]) it was 14.5 ± 0.6%; in data set [3] (setting [22]), 19.0 ± 1.7%. Further, the Unbound level in data set [4] was determined as 37.0%. For the same molecule, the Free tracer in data set [4] is reported as 43.8%.
A word on the log P: it is a log measure of how a compound divides between an organic and an aqueous phase. Take `CN=C([S-])N/N=C/C(C)=N/NC([S-])=NC.[Cu+2]` [[^64Cu]Cu-PTSM, pyruvaldehyde bis(N^4-methylthiosemicarbazonato)copper(II)]: the “% Free [^64Cu]Cu-PTSM” value in the data set on rat serum [5] (drug:RSA mole ratio 0) came to 14.7 ± 1.2%; in the data set on rat serum [5] (furosemide:RSA mole ratio 1) it was 20.2 ± 0.7%; with rat serum [5] (furosemide:RSA mole ratio 8), 28.6 ± 0.6%; in the data set with rat serum [5] (phenylbutazone:RSA mole ratio 1) it was 18.6 ± 0.4%; in the data set on rat serum [5] (phenylbutazone:RSA mole ratio 8), 20.6 ± 0.4%; with rat serum [5] (warfarin:RSA mole ratio 1), 19.8 ± 0.5%. The “% Free [^64Cu]Cu-PTSM” value with rat serum [5] (warfarin:RSA mole ratio 8) was 24.1 ± 0.5%; in [3] (capric acid:HSA 1:1, 40 mg/mL HSA), 7.5 ± 0.3 (4) %; in data set [3] (capric acid:HSA 6:1, 40 mg/mL HSA) it was 12.6 ± 3.5 (5) %; in data set [3] (myristic acid:HSA 1:1, 40 mg/mL HSA), 6.8 ± 0.3 (4) %; in [3] (myristic acid:HSA 6:1, 40 mg/mL HSA) it was 14.6 ± 0.8 (5) %; in data set [3] (oleic acid:HSA 1:1, 40 mg/mL HSA) it was 6.0 ± 0.3 (4) %. The “% Free [^64Cu]Cu-PTSM” value in data set [3] (oleic acid:HSA 6:1, 40 mg/mL HSA) is given as 12.7 ± 0.7 (4) %; in data set [3] (palmitic acid:HSA 1:1, 40 mg/mL HSA) it was 5.6 ± 0.2 (3) %; in [3] (palmitic acid:HSA 6:1, 40 mg/mL HSA), 9.6 ± 0.3 (4) %. Also, the results for the “Free tracer (% free)” value in [6] (saline + 2.5% v/v ethanol) and in data set [6] (saline control) were 68.0 ± 2.3% and 67.2 ± 0.7%, respectively. For the same molecule, the “% free” value on rat serum [7] is 14.1 ± 0.3%; in data set [2] (HSA solution), 4.3 ± 0.2%; in data set [3] (HSA with highest concentration of tryptophan, 4.8 mM (1.0 mg/mL)) it was 3.2 ± 0.1%. In data set [2], the “% bound to HSA” value is “approx. 95%”. In data set [8], the “% free in canine serum albumin (CSA) solutions” value is listed as “approximately 42%”. Moreover, the “log P” value in [9] was 1.9. Further, the “effect of fatty acid addition on HSA binding” value in data set [3] (1:1 fatty acid:HSA ratios (capric, myristic, palmitic, oleic)) is “little effect”. The “level of free [^64Cu]Cu-PTSM relative to fatty acid-free” value in [3] (6:1 fatty acid:HSA mole ratios (capric, myristic, palmitic, oleic)) is recorded as “approximately doubled”. Further, in [3], the “increase in free radiopharmaceutical level” value was 300–500%. For the same molecule, the “displacement from HSA” value was “not observed” in [3] (setting [10]); “not displaced” in data set [3] (cephmandole, drug:HSA mole ratios up to 4:1); “no displacement” in data set [3] (setting [17]). Moreover, the “Unbound [^64Cu]Cu-PTSM” value was 3.8 ± 0.2% in data set [3] (incubated at 49°C for 30 min) and 4.2 ± 0.6% in data set [3] (room temperature control solutions). For the same molecule, the “% Free (corrected)” value in data set [3] (benzylpenicillin:HSA mole ratio 0.5, 40 mg/mL HSA) came out at 3.8 ± 0.1%; in data set [3] (benzylpenicillin:HSA mole ratio 1, 40 mg/mL HSA), 3.5 ± 0.1%; in data set [3] (benzylpenicillin:HSA mole ratio 2, 40 mg/mL HSA) it was 3.3 ± 0.2%; in [3] (benzylpenicillin:HSA mole ratio 4, 40 mg/mL HSA), 3.4 ± 0.1%; in [3] (benzylpenicillin:HSA mole ratio 8, 40 mg/mL HSA), 3.3 ± 0.1%; in data set [3] (cephmandole:HSA mole ratio 0.5, 40 mg/mL HSA) it was 3.5 ± 0.1%. Besides, the “% Free (corrected)” value in data set [3] (cephmandole:HSA mole ratio 1, 40 mg/mL HSA) is 3.2 ± 0.2%; in [3] (cephmandole:HSA mole ratio 2, 40 mg/mL HSA), 3.5 ± 0.1%; in data set [3] (cephmandole:HSA mole ratio 4, 40 mg/mL HSA) it was 4.2 ± 0.2%; in data set [3] (setting [11]) it was 4.0 ± 0.1% and 4.0% and 4.0 ± 0.4%; in data set [3] (furosemide:HSA mole ratio 1, 40 mg/mL HSA) it was 8.4 ± 0.2%; in data set [3] (setting [12]), 3.4 ± 0.1%. Further, the “% Free (corrected)” value turned out to be 3.4 ± 0.3% in data set [3] (setting [13]); 3.2 ± 0.5% in [3] (setting [14]); 4.8 ± 0.2% in data set [3] (setting [15]); 10.1 ± 0.6% in data set [3] (setting [16]); 7.1 ± 0.1% in data set [3] (phenylbutazone:HSA mole ratio 1, 40 mg/mL HSA); 28.7 ± 0.8% in [3] (phenylbutazone:HSA mole ratio 8, 40 mg/mL HSA). Also, the “% Free (corrected)” value is recorded as 4.6 ± 0.1% in data set [3] (setting [18]); 5.8 ± 0.7% in data set [3] (setting [19]); 7.7 ± 0.8% in data set [3] (setting [20]); 14.8 ± 0.3% in data set [3] (setting [21]); 20.1 ± 1.5% in [3] (setting [22]). The “increase in free [^64Cu]Cu-PTSM in solution” value in data set [3] (furosemide:HSA 8:1 mole ratio vs drug-free) is given as over 700%. Besides, the free fraction in [4] (40 mg/mL CSA, 8:1 mole ratio of warfarin (first value)) amounted to 36.1 ± 2.8%.
Consider `C=CC1=C(C)/C(=C/c2[nH]c(Cc3[nH]c(/C=C4\NC(=O)C(C)=C4C=C)c(C)c3CCC(=O)O)c(CCC(=O)O)c2C)NC1=O` [bilirubin], for which the “association with HSA (Ka)” value with HSA (site believed distinct from the IIA and IIIA drug sites, no reference given) was 9.5e+07 M⁻¹.
Regarding “ethylglyoxal bis(thiosemicarbazonato)copper(II) [[^64Cu]Cu-ETS]”, the “% Free (corrected)” value in [3] (setting [11]) was 40.6 ± 1.1%; in data set [3] (setting [12]) it was 43.9 ± 2.2%; in [3] (setting [13]), 42.1 ± 2.7%; in data set [3] (setting [14]) it was 45.8 ± 2.6%; in data set [3] (setting [15]), 43.6 ± 3.1%; in [3] (setting [16]), 49.6 ± 1.2%. Also, the “% Free (corrected)” value is listed as 42.8 ± 1.6% in [3] (setting [18]); 44.2 ± 1.2% in data set [3] (setting [19]); 45.2 ± 1.3% in data set [3] (setting [20]); 42.8 ± 3.4% in [3] (setting [21]); 44.7 ± 2.7% in [3] (setting [22]). For the same molecule, the “interaction with HSA on addition of site IIA or IIIA drugs” value in data set [3] (warfarin, ibuprofen up to 8:1) is reported as “unaffected”. The Unbound level in [4] amounted to 40.4%. In [4], this molecule showed a Free tracer of 39.5%.
